This is an account of results in ChEMBL document CHEMBL1138811, “Synthesis, conformational analysis, and cytotoxicity of conformationally constrained aplidine and tamandarin A analogues incorporating a spirolactam beta-turn mimetic” (J Med Chem, 2004).

In one test the test system is A549. Nature of the test: Concentration required to inhibit growth of human A549 cell line by 50%. The test is classed as functional, cell-based. Put shortly: (§1)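 SRB colorimetric growth assay in A549 lung and HT-29 colon carcinoma cells. Cells seeded at 5 × 10^3 per well in RPMI and attached for 18 h in drug-free medium. Samples added in (3:7) DMSO/H2O for 48–72 h exposure. Cells fixed with cold 50% (w/v) TCA at 4 °C for 60 min, then stained with 0.4% SRB in 1% acetic acid for 10 min. Bound dye solubilised in Tris, OD read at 490 nm.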

The test system of a further test is HT-29. The test is described as follows: Concentration required to inhibit growth of human […] cell line by 50% was determined. The test is classed as functional, cell-based. Put shortly:
as §1

For orientation: IC50 means the midpoint of a concentration-inhibition curve. Read a low IC50 as greater potency in that assay. With `CC[C@H](C)C1NC(=O)[C@@H](NC(=O)[C@@H](CC(C)C)N2CCC3(CCCN3C(=O)OC(C)(C)C)C2=O)[C@@H](C)OC(=O)[C@H](Cc2ccc(O)cc2)N(C)C(=O)[C@@H]2CCCN2C(=O)[C@H](CC(C)C)NC(=O)[C@@H](C(C)C)OC(=O)C[C@H]1O` (stereo partly drawn), the IC50 with A549 and in the test with HT-29 was 4.56 nM each time.

Turning to `C=C(C)C(=O)N1CCCC12CCN([C@H](CC(C)C)C(=O)N[C@@H]1C(=O)NC([C@@H](C)CC)[C@H](O)CC(=O)O[C@H](C(C)C)C(=O)N[C@@H](CC(C)C)C(=O)N3CCC[C@H]3C(=O)N(C)[C@@H](Cc3ccc(O)cc3)C(=O)O[C@@H]1C)C2=O` (stereo partly drawn), the 50% inhibitory concentration (IC50) with A549 and in the test with HT-29 was 93.9 nM throughout.

As for `CC[C@H](C)C1NC(=O)[C@@H](NC(=O)[C@@H](CC(C)C)N2CCC3(CCCN3C(=O)C(C)C)C2=O)[C@@H](C)OC(=O)[C@H](Cc2ccc(O)cc2)N(C)C(=O)[C@@H]2CCCN2C(=O)[C@H](CC(C)C)NC(=O)[C@@H](C(C)C)OC(=O)C[C@H]1O` (stereo partly drawn), the half-maximal inhibitory concentration (IC50) with A549 and in the test on HT-29 was 93.8 nM throughout.

For `CC[C@H](C)C1NC(=O)[C@@H](NC(=O)[C@@H](CC(C)C)N2CCC3(CCCN3C(=O)C(C)=O)C2=O)[C@@H](C)OC(=O)[C@H](Cc2ccc(O)cc2)N(C)C(=O)[C@@H]2CCCN2C(=O)[C@H](CC(C)C)NC(=O)[C@@H](C(C)C)OC(=O)C[C@H]1O` (stereo partly drawn), the half-inhibitory concentration (IC50) in the test with A549 and with HT-29 was 93.8 nM in each case.

Turning to `CC[C@H](C)[C@@H]1NC(=O)[C@@H](NC(=O)[C@@H](C)N2CCC3(CCCN3C(=O)OC(C)(C)C)C2=O)[C@@H](C)OC(=O)[C@H](Cc2ccc(OC)cc2)N(C)C(=O)[C@@H]2CCCN2C(=O)[C@H](CC(C)C)NC(=O)[C@H](C)C(=O)[C@@H](C(C)C)OC(=O)C[C@H]1O` (stereo partly drawn), the half-inhibitory concentration (IC50) in the test on A549 and in the test with HT-29 was 8.68 nM in each case.

Take `CC[C@H](C)[C@@H]1NC(=O)[C@@H](NC(=O)[C@@H](C)N2CCC3(CCCN3C(=O)C(C)C)C2=O)[C@@H](C)OC(=O)[C@H](Cc2ccc(OC)cc2)N(C)C(=O)[C@@H]2CCCN2C(=O)[C@H](CC(C)C)NC(=O)[C@H](C)C(=O)[C@@H](C(C)C)OC(=O)C[C@H]1O` (stereo partly drawn): the IC50 with A549 and in the test on HT-29 was 89.1 nM each time.

With `CC[C@H](C)[C@@H]1NC(=O)[C@@H](NC(=O)[C@@H](C)N2CCC3(CCCN3C(=O)C(C)=O)C2=O)[C@@H](C)OC(=O)[C@H](Cc2ccc(OC)cc2)N(C)C(=O)[C@@H]2CCCN2C(=O)[C@H](CC(C)C)NC(=O)[C@H](C)C(=O)[C@@H](C(C)C)OC(=O)C[C@H]1O` (stereo partly drawn), the IC50 was determined as 8.55 nM in the test with A549 and 8.9 nM in the test on HT-29.

On to `CC[C@H](C)C1NC(=O)[C@@H](NC(=O)[C@@H](CC(C)C)N(C)C(=O)[C@@H]2CCCN2C(=O)C(C)=O)[C@@H](C)OC(=O)[C@H](Cc2ccc(O)cc2)N(C)C(=O)[C@@H]2CCCN2C(=O)[C@H](CC(C)C)NC(=O)[C@@H](C(C)C)OC(=O)C[C@H]1O` (stereo partly drawn) [DEHYDROTAMANDARIN A], for which the IC50 in the test with A549 and with HT-29 was 0.47 nM in each case.

Regarding `CC[C@H](C)C1NC(=O)[C@@H](NC(=O)[C@@H](CC(C)C)N(C)C(=O)[C@@H]2CCCN2C(=O)C(C)O)[C@@H](C)OC(=O)[C@H](Cc2ccc(O)cc2)N(C)C(=O)[C@@H]2CCCN2C(=O)[C@H](CC(C)C)NC(=O)[C@@H](C(C)C)OC(=O)C[C@H]1O` (stereo partly drawn) [TAMANDARIN A], the IC50 in the test with A549 and with HT-29 was 0.95 nM in each case.
